{"data": "Published values gathered from unrelated publications", "COQ8A": "Atypical kinase COQ8A, mitochondrial (COQ8A, Homo sapiens, UniProt Q8NI60)", "HTR5A": "5-hydroxytryptamine receptor 5A (HTR5A, Homo sapiens, UniProt P47898)", "PI4KA": "Phosphatidylinositol 4-kinase alpha (PI4KA, Homo sapiens, UniProt P42356)", "note": "Compare with care: the assays were run in different laboratories."}
{"SMILES": "Cn1cnc(Br)c1C1=CN(c2ncnc3[nH]cnc23)CCS1", "target": "Mitogen-activated protein kinase kinase kinase 19 (MAP3K19, Homo sapiens, UniProt Q56UN5)", "assay": "enzyme activity, inhibitor, radiometric", "conditions": "2 µM", "inhibition": "92.8%"}
{"SMILES": "O=C(CSc1nc2nccnc2c(=O)n1CCc1ccccc1)Nc1nccs1", "target": "COQ8A", "assay": "enzyme activity, inhibitor", "conditions": "10 µM", "inhibition": "10%"}
{"SMILES": "N#Cc1cc(Cn2c(N3CCCC3)nc3ccccc32)ccc1F", "target": "HTR5A", "assay": "ligand displacement", "conditions": "10 µM", "inhibition": "-15%"}
{"SMILES": "O=C(c1ccc(F)cc1)N(Cc1ccccc1)C1CCCCC1", "target": "D(4) dopamine receptor (DRD4, Homo sapiens, UniProt P21917, del265-296)", "assay": "cell-free assay", "conditions": "10 µM", "inhibition": "1%"}
{"SMILES": "CCCNc1nc2ccccc2n1Cc1ccc(Cl)cc1", "target": "HTR5A", "assay": "ligand displacement", "conditions": "10 µM", "inhibition": "24.8%"}
{"SMILES": "CC(C)CCn1c(SCC(=O)Nc2ccccc2C(F)(F)F)nc2nccnc2c1=O", "target": "PI4KA", "assay": "enzyme activity, inhibitor", "conditions": "10 µM", "inhibition": "< 20%"}
{"SMILES": "O=C1N=C(N2CCCCN2)S/C1=C\\c1ccc(F)cc1O", "target": "Neurotensin receptor type 1 (NTSR1, Homo sapiens, UniProt P30989)", "assay": "ligand displacement, radioligand", "conditions": "10 µM", "inhibition": "< 10%"}
{"SMILES": "CCN(CC)c1ccc(C2Nc3ccc(C(=O)c4ccccc4)cc3NC3=C2C(=O)CC(C)(C)C3)cc1 (stereo not shown)", "target": "D(4) dopamine receptor (DRD4, Homo sapiens, UniProt P21917)", "assay": "ligand displacement, radioligand", "conditions": "10 µM", "inhibition": "100%"}
{"SMILES": "CCN1CC(c2ccccc2)c2cc(OC)c(OC)c3c2C1Cc1cc2c(cc1-3)OCO2 (stereo not shown)", "target": "HTR5A", "assay": "ligand displacement, radioligand", "conditions": "10 µM", "inhibition": "-12.1%"}
{"SMILES": "O=C(Oc1nsnc1N1CCN(c2ccccc2)CC1)N1CCCCC1", "target": "Monoacylglycerol lipase ABHD6 (ABHD6, Homo sapiens, UniProt Q9BV23)", "assay": "enzyme activity, inhibitor, fluorescence", "conditions": "1 µM, lysate", "inhibition": "40%"}
{"SMILES": "CCN1CCN(Cc2ccc(NC(=O)c3ccc(C)c(Oc4ccnc5[nH]ccc45)c3)cc2C(F)(F)F)CC1", "target": "PI4KA", "assay": "target engagement in cells, inhibitor, chemoproteomics", "test system": "Huh-7", "conditions": "10 µM", "inhibition": "-10.4%"}
{"SMILES": "CS(=O)(=O)Nc1cccc(-c2csc(NC(=O)CSc3nc4nccnc4c(=O)n3CCc3ccccc3)n2)c1", "target": "COQ8A", "assay": "enzyme activity, inhibitor", "conditions": "10 µM", "inhibition": "14%"}
{"SMILES": "CC(C)C[C@H](NC(=O)[C@H](CC(C)C)NC(=O)CNC(=O)[C@H](C)NC(=O)[C@H](C)NC(=O)[C@H](CCCNC(=N)N)NC(=O)CNC(=O)CCCCNC(=O)[C@H](CCCCN)NC(=O)[C@H]1CCCN1C(=O)[C@H](CCCCN)NC(=O)[C@H](CCCCN)NC(=O)[C@H](CCCCN)NC(=O)[C@H](CCCCN)NC(=O)[C@H](Cc1ccc(O)cc1)NC(=O)[C@@H](N)Cc1c[nH]c2ccccc12)C(N)=O", "target": "Neuropeptides B/W receptor type 1 (NPBWR1, Homo sapiens, UniProt P48145)", "assay": "calcium signal, antagonist", "conditions": "10 µM", "inhibition": "95%"}
